# Assay results from different studies.
# Effect on: cell growth or viability
SMILES,cell line,technique,time,IC50 [µM]
COC(=O)/C=C/C=C/c1ccc2c(c1)OCO2,COR-L23,SRB,,95.6
O=C1Nc2ccc(Br)cc2/C1=N/NC(=O)c1cc2ccccc2[nH]1,ZR75,,,21.9
COc1cc(C2Oc3cc([C@H]4Oc5cc(O)cc(O)c5C(=O)[C@@H]4O)ccc3OC2CO)ccc1O (stereo partly shown),Hep3B,CCK-8,72 h,7.21
COc1cc2c(Oc3ccc(NC(=O)C4(C(=O)Nc5ccc(F)cc5)CC4)cc3F)ccnc2cc1OCCCN1CCOCC1,Rh41,,72 h,0.59
CC(=O)Oc1ccc2c(c1)C(C)=CC(C)(C)N2Cc1ccccc1,Hep3B,MTT,72 h,8
Cc1cc(Nc2ncc(Cl)c(Nc3ccccc3S(=O)(=O)C(C)C)n2)c(OC(C)C)cc1C1CCNCC1,Rh41,,72 h,0.35
COc1cc(Nc2nccc(-c3cnn4nc(OC)ccc34)n2)cc(C(F)(F)F)c1,CAKI-2,ATP luminescence,,0.2
CN1C(=O)/C(=N\NC(=O)c2cc3ccccc3[nH]2)c2cc(F)ccc21,ZR75,,,4.31
[Fe+2].c1cc[cH-]c1.c1cc[cH-]c1,BL2,MTT,48 h,> 100
CCCCC/C=C/C(=O)CCc1ccc(O)c(OC)c1,COR-L23,SRB,,16.2
CCCCC(C(=O)COc1c(F)c(F)cc(F)c1F)n1cc([C@@](C)(NCc2ccc3ncccc3c2)C2CC2)nn1 (stereo partly shown),BESM,,72 h,> 10
O=C1NC(=NCc2cccs2)S/C1=C\c1ccc2ncccc2c1,SR,,,0.372
O=C(Nc1cccc(C(=O)Nc2ccc3[nH]ncc3c2)c1)Nc1cccc(C(F)(F)F)c1,KM12,ATP luminescence,72 h,39.5
O=C(N/N=C1\C(=O)N(c2ccccc2)c2ccccc21)c1cc2ccccc2[nH]1,ZR75,,,1.32
O=C(Nc1ccc(Br)cc1)Nc1cccc(C(=O)Nc2ccc3[nH]ncc3c2)c1,KM12,ATP luminescence,72 h,> 50
COc1ccc2c(c1)/C(=N/NC(=O)c1cc3ccccc3[nH]1)C(=O)N2C,ZR75,,,1.48
CCCCC(C(=O)COc1c(F)c(F)cc(F)c1F)n1cc([C@@](C)(NCc2ccc3ncccc3c2)C(C)C)nn1 (stereo partly shown),BESM,,72 h,> 10
O=C(Nc1ccc2[nH]ncc2c1)c1cccc(NC(=S)Nc2ccc(C(F)(F)F)cc2)c1,KM12,ATP luminescence,72 h,23.1
O=C1Nc2ccc(F)cc2/C1=N/NC(=O)c1cc2ccccc2[nH]1,ZR75,,,> 30
O=C(Nc1cccc(F)c1)Nc1cccc(C(=O)Nc2ccc3[nH]ncc3c2)c1,KM12,ATP luminescence,72 h,41.5
CC(C)C[C@H](NC(=O)[C@H](Cc1ccccc1)NC(=O)c1cnccn1)B(O)O,CAKI-2,ATP luminescence,,0.024
C[C@H]1[C@@H](O)O[C@@H]2O[C@@]3(C)CC[C@H]4[C@H](C)CC[C@@H]1[C@@]24OO3,Hep3B,CCK-8,48 h,> 50
O=C1Nc2ccc(Cl)cc2/C1=N/NC(=O)c1cc2ccccc2[nH]1,ZR75,,,18
O=C(Nc1ccc(C(F)(F)F)cc1)Nc1cccc(C(=O)Nc2ccc3[nH]nc(-c4ccccc4)c3c2)c1,KM12,ATP luminescence,72 h,> 50
FC(F)(F)c1ccc(C(c2c[nH]c3ccccc23)c2c[nH]c3ccccc23)cc1,PPC-1,ATP luminescence,22 h,17.6
O=C(Nc1ccc(I)cc1)Nc1cccc(C(=O)Nc2ccc3[nH]ncc3c2)c1,KM12,ATP luminescence,72 h,> 50
CCC(C(=O)COc1c(F)c(F)cc(F)c1F)n1cc([C@@](C)(NCc2ccc3ncccc3c2)C2CCC2)nn1 (mixture of isomers),BESM,,72 h,> 10
O=C(Nc1cccc(C(=O)Nc2ccc3[nH]ncc3c2)c1)Nc1ccccc1Cl,KM12,ATP luminescence,72 h,> 50
CC(C)C(=O)Nc1ccc([N+](=O)[O-])c(C(F)(F)F)c1,Hep3B,CCK-8,48 h,> 50
COc1cc2nccc(Oc3ccc(NC(=O)C4(C(=O)Nc5ccc(F)cc5)CC4)cc3)c2cc1OC,Rh41,,72 h,2.4
CN1CCN(CC(=O)Nc2cccc(C(=O)Nc3ccc4[nH]ncc4c3)c2)CC1,KM12,ATP luminescence,72 h,> 50
